Test results: ChEMBL document CHEMBL4330076, “Quinazolin-2,4-dione-Based Hydroxamic Acids as Selective Histone Deacetylase-6 Inhibitors for Treatment of Non-Small Cell Lung Cancer” (J Med Chem, 2019)

Key:
[1] = biological target: T1, Protein deacetylase HDAC6 (Homo sapiens, UniProt Q9UBN7); assay: Inhibition of human full-length recombinant HDAC6 expressed in baculovirus infected Sf9 insect cells using fluorogenic peptide RHKKAc as substrate after 2 hrs
T1 sequence (Q9UBN7 whole entry): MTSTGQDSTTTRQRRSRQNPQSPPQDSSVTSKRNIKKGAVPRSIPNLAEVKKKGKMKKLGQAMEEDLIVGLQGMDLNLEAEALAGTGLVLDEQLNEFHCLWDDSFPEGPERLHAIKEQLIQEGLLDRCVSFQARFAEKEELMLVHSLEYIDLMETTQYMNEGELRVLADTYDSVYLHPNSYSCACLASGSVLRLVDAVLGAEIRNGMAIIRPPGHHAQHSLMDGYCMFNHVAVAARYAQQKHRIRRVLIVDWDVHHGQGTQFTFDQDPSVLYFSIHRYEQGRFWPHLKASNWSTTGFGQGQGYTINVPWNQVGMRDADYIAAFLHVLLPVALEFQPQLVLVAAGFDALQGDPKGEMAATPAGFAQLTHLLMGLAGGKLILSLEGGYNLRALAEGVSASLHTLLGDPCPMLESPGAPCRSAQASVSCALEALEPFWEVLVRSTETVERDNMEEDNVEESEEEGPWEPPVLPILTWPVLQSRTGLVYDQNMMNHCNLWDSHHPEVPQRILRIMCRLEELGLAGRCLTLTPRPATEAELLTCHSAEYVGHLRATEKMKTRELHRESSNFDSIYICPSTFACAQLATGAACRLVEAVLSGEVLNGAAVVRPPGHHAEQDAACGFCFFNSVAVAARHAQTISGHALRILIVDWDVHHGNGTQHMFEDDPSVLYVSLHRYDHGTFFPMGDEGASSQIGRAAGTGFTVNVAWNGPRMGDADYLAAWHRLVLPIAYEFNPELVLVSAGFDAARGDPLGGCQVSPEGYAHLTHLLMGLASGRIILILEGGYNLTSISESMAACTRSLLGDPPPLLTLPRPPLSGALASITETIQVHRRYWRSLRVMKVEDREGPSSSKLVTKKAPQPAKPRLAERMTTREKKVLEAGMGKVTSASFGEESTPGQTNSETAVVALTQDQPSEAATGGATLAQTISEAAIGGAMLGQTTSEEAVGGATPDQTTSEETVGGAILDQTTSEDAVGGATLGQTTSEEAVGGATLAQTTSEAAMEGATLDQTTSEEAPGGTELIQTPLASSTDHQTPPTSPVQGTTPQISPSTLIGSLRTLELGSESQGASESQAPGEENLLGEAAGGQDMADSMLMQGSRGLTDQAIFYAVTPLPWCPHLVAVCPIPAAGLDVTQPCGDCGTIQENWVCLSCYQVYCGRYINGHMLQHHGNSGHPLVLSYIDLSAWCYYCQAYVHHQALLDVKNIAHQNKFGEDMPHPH

[2] = biological target: Histone deacetylase 1 (Homo sapiens, UniProt Q13547); assay: Inhibition of human full-length recombinant HDAC1 expressed in baculovirus infected Sf9 insect cells using fluorogenic peptide RHKKAc as substrate after 2 hrs
Summary of the method: (§1)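 Run by an outside contract lab. IC50 was obtained from 10-point dose-response curves using threefold serial dilutions of compound from the top concentration.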

[3] = biological target: T2, Histone deacetylase 8 (Homo sapiens, UniProt Q9BY41); assay: Inhibition of human full-length recombinant HDAC8 expressed in baculovirus infected Sf9 insect cells using fluorogenic peptide RHKAcKAc as substrate after 2 hrs
T2 sequence (Q9BY41 whole entry): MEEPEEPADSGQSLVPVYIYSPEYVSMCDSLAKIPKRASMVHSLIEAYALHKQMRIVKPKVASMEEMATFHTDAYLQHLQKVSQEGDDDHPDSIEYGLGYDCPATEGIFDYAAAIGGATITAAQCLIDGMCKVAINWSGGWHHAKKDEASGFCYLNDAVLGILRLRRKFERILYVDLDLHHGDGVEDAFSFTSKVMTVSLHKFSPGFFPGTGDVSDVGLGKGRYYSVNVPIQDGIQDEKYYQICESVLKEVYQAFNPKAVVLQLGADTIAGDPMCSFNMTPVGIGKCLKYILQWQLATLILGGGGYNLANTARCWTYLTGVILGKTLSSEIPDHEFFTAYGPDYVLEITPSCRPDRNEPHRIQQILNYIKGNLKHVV

[4] = biological target: T3, Histone deacetylase 11 (Homo sapiens, UniProt Q96DB2); assay: Inhibition of human full-length recombinant HDAC11 expressed in baculovirus infected Sf9 insect cells using fluorogenic peptide RHKKAc as substrate after 2 hrs; summary of the method: as §1
T3 sequence (Q96DB2 whole entry): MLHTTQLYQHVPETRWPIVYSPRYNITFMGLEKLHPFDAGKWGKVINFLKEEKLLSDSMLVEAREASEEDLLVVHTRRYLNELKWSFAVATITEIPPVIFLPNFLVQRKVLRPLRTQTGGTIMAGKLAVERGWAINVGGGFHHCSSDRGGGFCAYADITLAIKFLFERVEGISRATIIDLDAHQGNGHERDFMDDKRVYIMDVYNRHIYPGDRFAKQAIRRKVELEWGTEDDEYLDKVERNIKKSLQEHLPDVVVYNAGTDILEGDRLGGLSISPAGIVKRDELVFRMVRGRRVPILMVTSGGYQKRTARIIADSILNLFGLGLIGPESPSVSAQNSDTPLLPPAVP

[5] = biological target: T1, Protein deacetylase HDAC6; assay: Inhibition of human HDAC6 CD2 expressed in Escherichia coli BL21 (RIL) using Boc-Lys (Ac)-AMC as substrate preincubated for 10 mins followed by substrate addition and measured after 30 mins by fluorescence assay
[6] = biological target: T1, Protein deacetylase HDAC6; assay: Inhibition of human full-length recombinant HDAC6 expressed in baculovirus infected Sf9 insect cells using Boc-Lys (Ac)-AMC as substrate preincubated for 10 mins followed by substrate addition and measured after 30 mins by fluorescence assay
[7] = tested on: A549; assay: Cytotoxicity against human A549 cells after 72 hrs by MTT assay; format: functional, cell-based; settings: A549, 72 h
Summary of the method: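 Human A549 lung cancer cells exposed to serial dilutions of inhibitor at 37 °C for 72 h. Cytotoxicity expressed as IC50.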

[8] = tested on: Lewis lung carcinoma cell line; assay: Induction of apoptosis in mouse LL/2 cells assessed as late apoptotic cells at 10 uM after 24 hrs by Annexin V/propidium iodide staining-based flow cytometric analysis (reference value: 8.7%); format: functional
[9] = tested on: A549; assay: Induction of apoptosis in human A549 cells assessed as early apoptotic cells at 10 uM after 24 hrs by Annexin V/propidium iodide staining-based flow cytometric analysis (reference value: 1.2%); format: functional
[10] = tested on: Lewis lung carcinoma cell line; assay: Induction of apoptosis in mouse LL/2 cells assessed as viable cells at 10 uM after 24 hrs by Annexin V/propidium iodide staining-based flow cytometric analysis (reference value: 82.3%); format: functional; settings: read-out: Activity
[11] = tested on: Lewis lung carcinoma cell line; assay: Induction of apoptosis in mouse LL/2 cells assessed as necrotic cells at 10 uM after 24 hrs by Annexin V/propidium iodide staining-based flow cytometric analysis (reference value: 7.3%); format: functional
[12] = tested on: Lewis lung carcinoma cell line; assay: Cytotoxicity against mouse LL/2 cells at 10 uM after 72 hrs by MTT assay relative to control; format: functional; settings: in the assay text read “at 10 nM” for “at 10 uM”
Summary of the method: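 Mouse LL/2 cells treated with inhibitor alone or combined with paclitaxel for 3 days. Viability measured by MTT assay relative to untreated control.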

[13] = tested on: A549; assay: Induction of apoptosis in human A549 cells assessed as viable cells at 10 uM after 24 hrs by Annexin V/propidium iodide staining-based flow cytometric analysis (reference value: 96.2%); format: functional; settings: A549, 24 h, read-out: Activity
[14] = tested on: Lewis lung carcinoma cell line; assay: Induction of apoptosis in mouse LL/2 cells assessed as early apoptotic cells at 10 uM after 24 hrs by Annexin V/propidium iodide staining-based flow cytometric analysis (reference value: 1.8%); format: functional
[15] = tested on: A549; assay: Induction of apoptosis in human A549 cells assessed as late apoptotic cells at 10 uM after 24 hrs by Annexin V/propidium iodide staining-based flow cytometric analysis (reference value: 1.6%); format: functional
[16] = tested on: Lewis lung carcinoma cell line; assay: Cytotoxicity against mouse LL/2 cells after 72 hrs by MTT assay; format: functional, cell-based
[17] = tested on: Lewis lung carcinoma cell line; assay: Induction of alpha tubulin acetylation in mouse LL/2 cells at 10 uM after 24 hrs by Western blot analysis relative to control; format: functional
[18] = tested on: A549; assay: Induction of apoptosis in human A549 cells assessed as necrotic cells at 10 uM after 24 hrs by Annexin V/propidium iodide staining-based flow cytometric analysis (reference value: 1.1%); format: functional
[19] = AUC (0 to 24 hrs) in C57BL/6 mouse lung at 40 mg/kg, po administered via gavage by LC-MS/MS analysis; format: ADME, organism-based; set-up: time < 24 hr, dose 40 mg/kg, route oral; settings: in vivo
[20] = AUC (0 to 24 hrs) in C57BL/6 mouse kidney at 40 mg/kg, po administered via gavage by LC-MS/MS analysis; format: ADME, organism-based; set-up: time < 24 hr, dose 40 mg/kg, route oral; settings: in vivo
[21] = AUC (0 to 24 hrs) in C57BL/6 mouse plasma at 40 mg/kg, po administered via gavage by LC-MS/MS analysis; format: ADME, organism-based; set-up: time < 24 hr, dose 40 mg/kg, route oral; settings: in vivo
[22] = AUC (0 to 24 hrs) in C57BL/6 mouse liver at 40 mg/kg, po administered via gavage by LC-MS/MS analysis; format: ADME, organism-based; set-up: dose 40 mg/kg, time < 24 hr, route oral; settings: in vivo

Chain of Histone deacetylase 1 (Q13547 whole entry): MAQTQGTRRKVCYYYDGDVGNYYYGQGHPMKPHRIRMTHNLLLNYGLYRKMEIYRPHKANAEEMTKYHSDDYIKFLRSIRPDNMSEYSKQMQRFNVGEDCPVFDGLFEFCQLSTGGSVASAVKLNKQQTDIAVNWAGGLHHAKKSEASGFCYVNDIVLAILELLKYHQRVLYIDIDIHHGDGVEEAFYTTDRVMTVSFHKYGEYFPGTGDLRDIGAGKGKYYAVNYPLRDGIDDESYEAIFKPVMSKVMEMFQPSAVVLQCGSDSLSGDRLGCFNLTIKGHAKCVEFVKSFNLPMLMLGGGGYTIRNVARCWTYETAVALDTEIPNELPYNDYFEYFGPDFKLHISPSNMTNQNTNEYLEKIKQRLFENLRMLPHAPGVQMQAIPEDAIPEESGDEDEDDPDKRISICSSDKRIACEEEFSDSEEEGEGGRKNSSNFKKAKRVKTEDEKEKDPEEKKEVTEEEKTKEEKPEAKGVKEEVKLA

| Compound | IC50 [1] | IC50 [2] | IC50 [4] | IC50 [7] | also measured |
| --- | --- | --- | --- | --- | --- |
| O=C(NO)c1ccc(Cn2c(=O)n(CCc3ccccc3)c(=O)c3ccc(O)cc32)cc1 | 32 nM |  |  |  |  |
| O=C(NO)c1ccc(Cn2c(=O)n(CCc3ccc(F)cc3)c(=O)c3ccccc32)cc1 |  |  |  | 3650 nM |  |
| O=C(NO)c1ccc(Cn2c(=O)n(CCc3ccc(O)cc3)c(=O)c3ccccc32)cc1 | 5 nM | 9080 nM | 11300 nM |  | IC50 [3]: 845 nM |
| O=C(NO)c1ccc(Cn2c(=O)n(CCc3ccccc3)c(=O)c3cc(F)ccc32)cc1 |  |  |  | 12200 nM |  |
| O=C(NO)c1ccc(Cn2c(=O)n(CCc3ccccc3)c(=O)c3ccccc32)s1 | 20 nM | 22900 nM | 19800 nM | 13500 nM | IC50 [3]: 97 nM |
| COc1ccccc1CCn1c(=O)c2ccccc2n(Cc2ccc(C(=O)NO)cc2)c1=O | 12 nM |  |  | 11800 nM | Ki [5]: 2.6 nM; Ki [6]: 2.1 nM |
| O=C(NO)c1ccc(Cn2c(=O)n(CCc3cccc(C(F)(F)F)c3)c(=O)c3ccccc32)cc1 | 24 nM | 12700 nM |  | 6030 nM | IC50 [3]: 1760 nM |
| O=C(NO)c1ccc(Cn2c(=O)n(CCc3ccccc3)c(=O)c3ccc(F)cc32)cc1 |  |  |  | 3920 nM |  |
| CC(=O)O[C@H]1C(=O)[C@@]2(C)[C@H]([C@H](OC(=O)c3ccccc3)[C@]3(O)C[C@H](OC(=O)[C@H](O)[C@@H](NC(=O)c4ccccc4)c4ccccc4)C(C)=C1C3(C)C)[C@]1(OC(C)=O)CO[C@@H]1C[C@@H]2O [PACLITAXEL] |  |  |  |  | Activity [8]: 15.9%; Activity [9]: 2.9%; viability at 10 µM [10]: 73.4%; Activity [11]: 6.9%; Activity [12]: 20%; viability at 10 µM [13]: 94.9%; Activity [14]: 4%; Activity [15]: 1.2%; IC50 [16]: 10 nM; fold change (FC) [17]: 7.28; Activity [18]: 1% |
| O=C(CCCCCCNC(=O)c1cnc(N(c2ccccc2)c2ccccc2)nc1)NO [RICOLINOSTAT] |  |  |  | 7700 nM | AUC [19]: 622 ng·h/g; AUC [20]: 2493 ng·h/g; AUC [21]: 308 ng·h/g; AUC [22]: 1442 ng·h/g |
| O=C(CCCCCCC(=O)Nc1ccccc1)NO [VORINOSTAT] |  |  |  | 2240 nM |  |

Continued, in another order:

| IC50 [1] | IC50 [2] | IC50 [4] | Compound | IC50 [7] | also measured |
| --- | --- | --- | --- | --- | --- |
| 20 nM | 7370 nM | 13800 nM | COc1ccc(CCn2c(=O)c3ccccc3n(Cc3ccc(C(=O)NO)cc3)c2=O)cc1 |  | IC50 [3]: 1150 nM |
| 29 nM |  |  | O=C(NO)c1ccc(Cn2c(=O)n(CCc3ccccc3)c(=O)c3cccnc32)cc1 | 2840 nM | Ki [5]: 4.5 nM; Ki [6]: 3.89 nM |
|  | > 10000 nM | > 10000 nM | O=C(NO)c1cc(Cn2c(=O)n(CCc3ccccc3)c(=O)c3ccccc32)cs1 |  |  |
| 4630 nM | > 10000 nM | > 10000 nM | O=C(NO)c1cccc(Cn2c(=O)n(CCc3ccccc3)c(=O)c3ccccc32)c1 |  |  |
| 22 nM |  |  | O=C(NO)c1ccc(Cn2c(=O)n(CCc3ccccc3)c(=O)c3ccc(Cl)cc32)cc1 |  |  |
